According to ChEMBL document CHEMBL1136489 (Bioorg Med Chem Lett, 2003):

Assays:
Assay type in all cases: protein-complex assay
[1] = biological target: Protein farnesyltransferase (Homo sapiens, UniProt P49354+P49356); experiment: In vitro inhibition of farnesyl protein transferase
In short: (§1)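 Cell-free enzyme inhibition assay, run as previously described with modifications.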

[2] = biological target: Geranylgeranyl transferase type I (Homo sapiens, UniProt P49354+P53609); experiment: In vitro inhibition of Geranylgeranyl protein transferase I; in short: as §1
[3] = biological target: Protein farnesyl/geranylgeranyl transferase (Homo sapiens) (UniProt P49354+P49356+P53609); experiment: Selectivity for Geranylgeranyl protein transferase I compared to farnesyl protein transferase

IC50 [1] | IC50 [2] | Selectivity [3] | SMILES
5000 nM | 275 nM | 18 | CC(C)=CCC/C(C)=C/CC/C(C)=C/CC/C(C)=C/CNC(=O)CP(=O)(O)O
> 10000 nM | 146 nM | > 68 | CCC(C(=O)NOC/C=C(\C)CC/C=C(\C)CC/C=C(\C)CCC=C(C)C)P(=O)(O)O (stereo unspecified)
 | 66 nM |  | CC(C)=CCC/C(C)=C/CC/C(C)=C/CC/C(C)=C/CONC(=O)CP(=O)(O)O
> 10000 nM | 151 nM | > 66 | CC(C)=CCC/C(C)=C/CC/C(C)=C/CC/C(C)=C/CONC(=O)C(C)P(=O)(O)O (stereo unspecified)
> 10000 nM | 111 nM | > 90 | CC(C)=CCC/C(C)=C/CC/C(C)=C/CC/C(C)=C/CNC(=O)C(C)P(=O)(O)O (stereo unspecified)
> 10000 nM | 566 nM | > 18 | CCC(C(=O)NC/C=C(\C)CC/C=C(\C)CC/C=C(\C)CCC=C(C)C)P(=O)(O)O (stereo unspecified)
